Data taken from ChEMBL document CHEMBL1759990, “Synthesis and SAR of novel quinazolines as potent and brain-penetrant c-jun N-terminal kinase (JNK) inhibitors” (Bioorg Med Chem Lett, 2011).

Tests used:
[1] = Drug level in mouse brain at 10 mg/kg, ip after 2 hrs; type: ADME, organism-based; design: dose 10 mg/kg, route intraperitoneal; details: read-out: Drug uptake
In short: (§1)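 Mouse dosed at 10 mg/kg ip. Brain and plasma concentrations (µM) were measured at 2 h.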

[2] = target: Mitogen-activated protein kinase 10 (Homo sapiens, UniProt P53779); assay: Inhibition of JNK3 by HRTF
In short: (§2)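 HTRF kinase assay with final concentrations of 0.1 nM JNK1 or 0.3 nM JNK3, 0.4 nM biotinylated-ATF2 substrate and 1 mM ATP. Phospho-Thr71-ATF-2 was detected with a Europium-cryptate anti-phospho-Thr71-ATF-2 antibody, with streptavidin-allophycocyanin-XL as acceptor. A 10-point dose-response was run in duplicate and fit to a four-parameter logistic. JNK3 values are means of four or more experiments; JNK1 values are means of two or more.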

[3] = Drug level in mouse plasma at 10 mg/kg, ip after 2 hrs; type: ADME, organism-based; design: dose 10 mg/kg, route intraperitoneal; details: read-out: Drug uptake; in short: as §1
[4] = target: Mitogen-activated protein kinase 8 (Homo sapiens, UniProt P45983); assay: Inhibition of JNK1 by HRTF; in short: as §2
Rattus norvegicus [5] = assay: Oral bioavailability in rat at 2 mg/kg; type: ADME, organism-based; details: in vivo
[6] = AUC in rat at 2 mg/kg, po; type: ADME, organism-based; design: dose 2 mg/kg, route oral; details: plasma
[7] = Volume of distribution in rat at 1 mg/kg, iv; type: ADME, organism-based; design: dose 1 mg/kg, route intravenous; details: in vivo
Rattus norvegicus [8] = assay: Half life in rat at 1 mg/kg, iv; type: ADME, organism-based; design: dose 1 mg/kg, route intravenous; details: in vivo
[9] = Cmax in rat at 2 mg/kg, po; type: ADME, organism-based; design: dose 2 mg/kg, route oral; details: in vivo

Chain of Mitogen-activated protein kinase 10 (P53779 whole entry): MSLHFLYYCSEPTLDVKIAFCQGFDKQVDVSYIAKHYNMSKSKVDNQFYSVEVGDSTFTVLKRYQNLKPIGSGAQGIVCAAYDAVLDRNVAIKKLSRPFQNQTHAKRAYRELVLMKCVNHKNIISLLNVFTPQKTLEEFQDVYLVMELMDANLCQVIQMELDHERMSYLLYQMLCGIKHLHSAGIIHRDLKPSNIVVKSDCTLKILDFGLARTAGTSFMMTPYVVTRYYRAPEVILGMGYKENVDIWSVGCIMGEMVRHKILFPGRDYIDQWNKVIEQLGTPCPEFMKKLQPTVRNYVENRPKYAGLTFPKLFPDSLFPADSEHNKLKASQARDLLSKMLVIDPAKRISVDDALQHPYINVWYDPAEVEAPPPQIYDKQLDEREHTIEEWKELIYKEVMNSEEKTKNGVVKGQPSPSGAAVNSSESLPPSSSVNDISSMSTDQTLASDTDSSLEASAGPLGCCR
Chain of Mitogen-activated protein kinase 8 (P45983 whole entry): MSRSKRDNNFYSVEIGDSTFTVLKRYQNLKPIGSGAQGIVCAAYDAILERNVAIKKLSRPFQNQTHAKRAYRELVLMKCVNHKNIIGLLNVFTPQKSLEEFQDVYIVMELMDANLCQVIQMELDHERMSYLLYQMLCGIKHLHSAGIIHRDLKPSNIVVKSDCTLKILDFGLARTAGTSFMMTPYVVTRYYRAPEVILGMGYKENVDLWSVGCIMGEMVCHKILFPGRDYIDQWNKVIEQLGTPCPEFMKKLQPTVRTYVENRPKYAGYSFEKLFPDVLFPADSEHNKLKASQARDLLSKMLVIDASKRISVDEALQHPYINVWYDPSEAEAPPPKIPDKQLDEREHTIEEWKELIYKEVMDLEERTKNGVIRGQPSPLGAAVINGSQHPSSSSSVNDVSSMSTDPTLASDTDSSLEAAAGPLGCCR

| concentration at 2 h [1] | IC50 [2] | concentration at 2 h [3] | SMILES | further results |
| --- | --- | --- | --- | --- |
|  | 730 nM |  | Cc1ccc(-c2ccc3cnc(Nc4ccc(-n5cnc(N6CCOCC6)n5)cc4)nc3c2)cn1 |  |
| 5.6 µM | 190 nM | 8.3 µM | Cn1cc(-c2ccc3cnc(Nc4ccc(-n5cnc(N6CCOCC6)n5)cc4)nc3c2C(F)(F)F)cn1 |  |
| 4.9 µM | 4 nM | 9.4 µM | COc1c(-c2cnn(C)c2)ccc2cnc(Nc3ccc(-n4cnc(N5CCOCC5)n4)cc3)nc12 | F (Rattus norvegicus [5]): 8% |
| 7.6 µM | 10 nM | 7.4 µM | Cc1c(-c2cnn(C)c2)ccc2cnc(Nc3ccc(-n4cnc(N5CCOCC5)n4)cc3)nc12 |  |
| 1.1 µM | 10 nM | 6.4 µM | Cn1cc(-c2ccc3cnc(Nc4ccc(-n5cnc(N6CCOCC6)n5)cc4)nc3c2-c2ccccc2)cn1 |  |
| 7.2 µM | 63 nM | 4.3 µM | CC(C)n1cc(-c2ccc3cnc(Nc4ccc(-n5cnc(N6CCOCC6)n5)cc4)nc3c2Cl)cn1 |  |
|  | > 20000 nM |  | c1ccc(-c2ccc3cnc(Nc4ccc(-n5cnc(N6CCOCC6)n5)cc4)nc3c2)cc1 |  |
| 1.31 µM | 50 nM | 42.9 µM | c1cc(-n2cnc(N3CCOCC3)n2)ccc1Nc1ncc2ccc(-c3cn[nH]c3)cc2n1 | IC50 [4]: 40 nM |
| 0.23 µM | 30 nM | 2.31 µM | Cc1ccc(-c2cccc3cnc(Nc4ccc(-n5cnc(C)n5)cc4)nc23)cn1 |  |
| 5 µM | 20 nM | 10.6 µM | Cn1cc(-c2ccc3cnc(Nc4ccc(-n5cnc(N6CCOCC6)n5)cc4)nc3c2C2CC2)cn1 |  |
| 12.7 µM | 60 nM | 5.2 µM | c1ccc(-c2cccc3cnc(Nc4ccc(-n5cnc(N6CCOCC6)n5)cc4)nc23)cc1 | IC50 [4]: 50 nM |
| 1.06 µM | 60 nM | 0.78 µM | Cc1ccc(-c2cccc3cnc(Nc4ccc5c(c4)OCO5)nc23)cn1 |  |
|  | 90 nM |  | Cc1ccc(-c2cccc3cnc(Nc4ccc(C(=O)N5CCOCC5)cc4)nc23)cn1 |  |

More lines, now with the values behind:

| SMILES | concentration at 2 h [1] | IC50 [2] | concentration at 2 h [3] | further results |
| --- | --- | --- | --- | --- |
| Cc1ccc(-c2cccc3cnc(Nc4ccc(-n5cnc(N6CCOCC6)n5)cc4)nc23)cn1 | 0.15 µM | 30 nM | 2.7 µM |  |
| Cc1ccc(-c2cccc3cnc(N[C@H]4CC[C@@H](C(=O)N5CCCC5)CC4)nc23)cn1 |  | 30 nM |  |  |
| COc1ccc(-c2cccc3cnc(Nc4ccc(-n5cnc(N6CCOCC6)n5)cc4)nc23)cc1F | 1.5 µM | 70 nM | 6.1 µM | IC50 [4]: 90 nM |
| COc1ccc(-c2cccc3cnc(Nc4ccc(-n5cnc(C)n5)cc4)nc23)cc1F | 7.6 µM | 80 nM | 10.3 µM |  |
| COc1ccc(-c2cccc3cnc(Nc4ccc(-n5cnc(-c6ccccn6)n5)cc4)nc23)cc1F |  | 90 nM |  |  |
| c1cc(-c2nccs2)c2nc(Nc3ccc(-n4cnc(N5CCOCC5)n4)cc3)ncc2c1 |  | 7 nM |  | IC50 [4]: 30 nM |
| c1cncc(-c2ccc3cnc(Nc4ccc(-n5cnc(N6CCOCC6)n5)cc4)nc3c2)c1 | 8.1 µM | 210 nM | 26.7 µM |  |
| Cc1ncn(-c2ccc(Nc3ncc4cccc(-c5nccs5)c4n3)cc2)n1 | 4.5 µM | 20 nM | 5 µM | IC50 [4]: 10 nM |
| c1cc(-n2cnc(N3CCOCC3)n2)ccc1Nc1ncc2ccc(N3CCOCC3)cc2n1 |  | 4400 nM |  |  |
| Cn1cc(-c2ccc3cnc(Nc4ccc(-n5cnc(N6CCOCC6)n5)cc4)nc3c2)cn1 | 7.17 µM | 90 nM | 17.8 µM | AUC [6]: 6.3 µM·h; Vd [7]: 0.8 L/kg; F (Rattus norvegicus [5]): 28%; t1/2 (Rattus norvegicus [8]): 3 h; IC50 [4]: 50 nM; Cmax [9]: 0.7 µM |
| c1cc(-n2cnc(N3CCOCC3)n2)ccc1Nc1ncc2ccc(-c3cnoc3)cc2n1 |  | 700 nM |  |  |
| Cn1cc(-c2ccc3cnc(Nc4ccc(-n5cnc(N6CCOCC6)n5)cc4)nc3c2Cl)cn1 | 8.3 µM | 40 nM | 10.4 µM | AUC [6]: 2.3 µM·h; Vd [7]: 1.4 L/kg; F (Rattus norvegicus [5]): 19%; t1/2 (Rattus norvegicus [8]): 3 h; Cmax [9]: 0.3 µM |
| Cn1cc(-c2ccc3cnc(Nc4ccc(-n5cnc(-c6ccccn6)n5)cc4)nc3c2)cn1 | 1.37 µM | 60 nM | 13.1 µM | IC50 [4]: 100 nM |
| Cn1cc(-c2cccc3cnc(Nc4ccc(-n5cnc(N6CCOCC6)n5)cc4)nc23)cn1 | 0.23 µM | 20 nM | 2.2 µM | IC50 [4]: 10 nM |
| Cc1ccc(-c2cccc3cnc(NC4CCC(O)CC4)nc23)cn1 (stereo not given) |  | 50 nM |  |  |
| Cc1ccc(-c2cccc3cnc(Nc4ccc(F)cc4)nc23)cn1 |  | 170 nM |  |  |
| Cn1cc(-c2ccc3cnc(Nc4ccc(-n5cnc(N6CCOCC6)n5)cc4)nc3c2-c2cnn(C)c2)cn1 | 0.22 µM | 9 nM | 6.3 µM |  |
| Cc1ccc(-c2ncn(-c3ccc(Nc4ncc5ccc(-c6cn[nH]c6)cc5n4)cc3)n2)cn1 |  | 50 nM |  |  |
